Compound activity (PubChem)
CXCR6 block = CXCR6 receptor inhibitors, primary screen, cell-based, beta-arrestin, luminescence, CHO-K1 PathHunter, 1536-well; C-X-C chemokine receptor type 6 (Homo sapiens), O00574; inhibition, % at 20 µM; actives 0.36% (n = 360,000); in the data active means inhibition above about 34%, passing the limit was not always enough;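 further: antagonist mode with CXCL16 agonist at 10 nM final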
CCR6 antag = CCR6 receptor antagonists, primary screen, cell-based, CHO-K1, luminescence, beta-arrestin, uHTS | C-C chemokine receptor type 6 (Homo sapiens), P51684 | CHO-K1 CCR6 PathHunter beta-arrestin, CCL20-stimulated | inhibition, % at 20 µM | actives 0.49% (n = 340,000) | AID 493098, 2011;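 active means compounds whose inhibition of the agonist-driven luminescence signal at 20 µM reaches about 50%, limit read from the data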;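 further: cells stimulated with CCL20 at 14 nM final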
hiPSC survival = enhancers of single-cell hiPSC survival, primary screen, ATPlite luminescence | 100% = ROCK inhibitor wells, 0% = DMSO | survival enhancement, % at 20 µM | actives 0.044% (n = 360,000) | AID 602274, 2012; in the data active means survival enhancement above about 18%;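 further: cells exposed to compounds for 16 hours before the ATP read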
APJ antagonist = antagonists of human apelin receptor APJ, primary screen, CHO-K1 cells, beta-arrestin complementation, luminescence; actives 0.32% (n = 330,000); P35414; inhibition, % at 20 µM;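 active means inhibition above about 40% at 20 µM, limit read from the data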;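 further: cells challenged with 10 nM apelin-13 agonist together with compound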
APJ ag = agonists of human apelin receptor APJ, primary screen, CHO-K1 cells, PathHunter beta-arrestin, luminescence | P35414 | 0% DMSO wells, 100% apelin | activation, % at 20 µM | actives 0.11% (n = 330,000) | AID 2520, 2010;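 active means activation more than six SD over the plate average, tested at 20 µM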
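Incubation: overnight seeding, 90 min compound at 25 °C, 1 h detection; test system: PathHunter CHO-K1 APJ (AGTRL-1) beta-arrestin reporter cells; amount: 1000 cells/well; doses: one dose, 20 µM compound, 1% DMSO; measured by: beta-gal luminescence; measure: agonist-driven arrestin binding to APJ; benchmarks: negative DMSO alone, positive Apelin-13 at 10 nM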
DAGLB inh = DAGLB lipase inhibitors, primary screen, biochemical, fluorescence, HTS. Diacylglycerol lipase-beta (Homo sapiens), Q8NCG7. HEK293T DAGLB membrane lysate, EnzChek fluorogenic substrate. inhibition, % at 5.17 µM. actives 0.059% (n = 340,000). AID 504411, 2011; in the data active means inhibition above about 34%
Target sequence (Q8NCG7 whole entry, looked up): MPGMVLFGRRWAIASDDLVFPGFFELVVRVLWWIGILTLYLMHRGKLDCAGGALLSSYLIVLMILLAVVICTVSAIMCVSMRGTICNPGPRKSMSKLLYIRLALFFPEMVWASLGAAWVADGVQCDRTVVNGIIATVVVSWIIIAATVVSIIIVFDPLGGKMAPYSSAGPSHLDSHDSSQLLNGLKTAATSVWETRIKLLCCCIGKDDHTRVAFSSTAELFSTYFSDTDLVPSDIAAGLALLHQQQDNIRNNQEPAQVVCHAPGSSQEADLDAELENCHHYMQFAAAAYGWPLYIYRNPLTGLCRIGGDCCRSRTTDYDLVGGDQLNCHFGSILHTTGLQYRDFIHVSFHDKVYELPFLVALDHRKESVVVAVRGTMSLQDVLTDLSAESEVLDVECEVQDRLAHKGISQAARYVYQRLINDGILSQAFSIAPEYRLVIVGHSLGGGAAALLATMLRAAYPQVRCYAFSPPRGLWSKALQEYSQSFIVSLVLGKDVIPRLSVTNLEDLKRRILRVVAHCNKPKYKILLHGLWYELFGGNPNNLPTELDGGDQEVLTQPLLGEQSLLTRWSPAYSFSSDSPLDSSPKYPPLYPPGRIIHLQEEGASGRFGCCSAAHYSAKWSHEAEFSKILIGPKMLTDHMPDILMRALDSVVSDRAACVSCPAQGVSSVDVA
CXCR6 antag conf = CXCR6 receptor antagonists, confirmation, cell-based, single concentration, beta-arrestin, luminescence | shares compounds with CXCR6 block | CHO-K1 CXCR6 PathHunter beta-arrestin | inhibition, % at 20 µM | actives 65% (n = 700) | AID 602409, 2012;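 active means mean inhibition over four retests above 40%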;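 further: receptor stimulated with 10 nM CXCL16 agonist; beta-galactosidase fragment complementation upon beta-arrestin recruitment to receptor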
A number is an active result. Only some compounds are listed: those with a hit (about 0.86% of all), similar ones and a draw of the others.

`COc1ccc(C(=O)NC(=S)Nc2ccc([N+](=O)[O-])cc2C)cc1OC` gave CXCR6 block 49.9, CCR6 antag 67.7, hiPSC survival inactive, APJ antagonist inactive, APJ ag inactive, DAGLB inh inactive and CXCR6 antag conf 54.8.
For COc1ccccc1-c1nc(SCC(=O)Nc2cc(C)on2)c2c(=O)n(C)c(=O)n(C)c2n1 the results were CXCR6 block inactive, CCR6 antag inactive, hiPSC survival inactive, APJ antagonist inactive, APJ ag inactive and DAGLB inh inactive.
Screening Cc1cc(C)n(C(C[N+](=O)[O-])c2ccc(Cl)cc2)n1 (stereo not drawn) returned CXCR6 block 44, CCR6 antag inactive, hiPSC survival inactive, APJ antagonist inactive, APJ ag inactive, DAGLB inh inactive and CXCR6 antag conf inactive.
`COCCCn1c(N)c(-c2nc3ccccc3n2C)c2nc3ccccc3nc21` gave CXCR6 block 43, hiPSC survival inactive, APJ antagonist inactive, APJ ag inactive, DAGLB inh inactive and CXCR6 antag conf 65.
Screening CCC(OC(=O)CN1C(=O)C(=O)c2ccccc21)C(=O)Nc1ccccc1OC (stereo not drawn) returned CXCR6 block inactive, CCR6 antag inactive, hiPSC survival inactive, APJ antagonist inactive, APJ ag inactive and DAGLB inh inactive.
O=C(CCNS(=O)(=O)c1ccc(OC(F)(F)F)cc1)N1CCN(S(=O)(=O)c2cccc(F)c2)CC1 was read as CXCR6 block inactive, CCR6 antag inactive, hiPSC survival inactive, APJ antagonist inactive, APJ ag inactive and DAGLB inh inactive.
For COc1ccc(-n2nnnc2S(=O)(=O)CC(=O)N2CCCCC2)cc1 the results were CXCR6 block 48, CCR6 antag inactive, hiPSC survival inactive, APJ antagonist inactive, APJ ag inactive, DAGLB inh inactive and CXCR6 antag conf 49.
Cc1ccc(NC(=O)C2=C(c3ccccc3)S(=O)(=O)CCS2(=O)=O)cc1 was read as CXCR6 block 48, hiPSC survival inactive, APJ antagonist inactive, APJ ag inactive, DAGLB inh inactive and CXCR6 antag conf 53.
Screening C=C1C(=O)C23CCC4C(C)(C(=O)OC)CCCC4(C)C2CCC1(O)C3 (stereo not drawn) returned CXCR6 block 79, CCR6 antag 86, hiPSC survival inactive, DAGLB inh inactive and CXCR6 antag conf 89.
O=[N+]([O-])c1ccc(N=NN(CCO)CCO)cc1 was read as CXCR6 block inactive, CCR6 antag inactive, hiPSC survival inactive, APJ antagonist inactive, APJ ag inactive and DAGLB inh inactive.
`NS(=O)(=O)c1ccc(NNC(=O)c2ccccc2)cc1` gave CXCR6 block inactive, CCR6 antag inactive, hiPSC survival inactive, APJ antagonist inactive and APJ ag inactive.
Screening O=C(N/N=C/c1cc([N+](=O)[O-])ccc1O)NC12CC3CC(CC(C3)C1)C2 returned CXCR6 block inactive, CCR6 antag inactive, hiPSC survival inactive, APJ antagonist inactive, APJ ag inactive and DAGLB inh inactive.
For NS(=O)(=O)c1ccc(CNC(=O)NC23CC4CC(CC(C4)C2)C3)cc1 the results were CXCR6 block 61, CCR6 antag inactive, hiPSC survival inactive, APJ antagonist inactive, APJ ag inactive, DAGLB inh inactive and CXCR6 antag conf inactive.
For C=C1C(=O)[C@]23C[C@H]1CC[C@H]2[C@]1(C)[C@@H](OC(C)=O)CC[C@@](C)(C(=O)OC)[C@H]1C[C@@H]3OC(C)=O the results were CXCR6 block inactive and hiPSC survival inactive.
Oc1c(Br)cc(Br)cc1C=NCc1ccccc1 was read as CXCR6 block 41, CCR6 antag inactive, hiPSC survival inactive, APJ antagonist inactive, APJ ag inactive, DAGLB inh inactive and CXCR6 antag conf 51.
For CCCCOc1ccc(C(=O)NCC(=O)N2CC(C)CC(C)C2)cc1 (stereo not drawn) the results were CXCR6 block inactive, CCR6 antag inactive, hiPSC survival inactive, APJ antagonist inactive, APJ ag inactive and DAGLB inh inactive.
For Cc1ccc(OCC(=O)NNC(=S)NC(=O)C2CC2)c(C)c1 the results were CXCR6 block 45, hiPSC survival inactive, APJ antagonist inactive, APJ ag inactive, DAGLB inh inactive and CXCR6 antag conf 41.
